# Data published in ChEMBL document CHEMBL3792296, “Synthesis and antiproliferative activity of 9-benzylamino-6-chloro-2-methoxy-acridine derivatives as potent DNA-binding ligands and topoisomerase II inhibitors” (Eur J Med Chem, 2016).
# Calls of active or inactive are those of the source. The calls are words filed in the database; no cut-off is given here.
# Legend:
# MCF7 = assay: Antiproliferative activity against human MCF7 cells after 48 hrs by MTT assay; assay type: functional, cell-based; conditions: MCF7, 48 h
# In short: (§1)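 MTT assay: cells seeded at 4-8 × 10³ per well, incubated overnight at 37 °C in 5% CO₂, then given fresh medium with graded compound concentrations or equal DMSO for 48 h. MTT (5 mg/mL solution) added for a further 4 h, formazan dissolved in DMSO, absorbance read at 490 nm. Six cancer cell lines tested.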
# [1] = Antiproliferative activity against human HCT116 cells after 48 hrs by MTT assay; assay type: functional, cell-based; conditions: HCT-116, 48 h; in short: as §1
# [2] = biological target: DNA topoisomerase 2-alpha (Homo sapiens) (UniProt P11388); assay: Inhibition of human recombinant topoisomerase 2-alpha expressed in Escherichia coli assessed as reduction in enzyme-mediated relaxation of supercoiled pBR322 DNA at 100 uM after 10 to 15 mins by agarose gel electrophoresis
# In short: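 Relaxation of 500 ng supercoiled pBR322 by 1 unit human Topo I or Topo IIα, with or without compound, in 20 µL reaction buffer at 37 °C for 10-15 min. Reactions stopped with loading buffer, run on 0.8% agarose in TAE at 80 V for 30 min. Gels stained with ethidium bromide 2.5 µg/mL and viewed under UV.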
# A549 [3] = assay: Cellular uptake in human A549 cells at 1 to 5 uM after 4 hrs by FACS analysis; assay type: ADME, cell-based; conditions: a549, 4 h
# In short: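 A549 cells treated with 1 or 5 µM for 4 h; 8 and 16 h also examined. Cells trypsinized, pelleted, resuspended in PBS and analysed at once by FACS. Intrinsic compound fluorescence read with 400 nm excitation, at least 10000 cells per sample.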
# Calf thymus DNA [4] = assay: Binding affinity to calf thymus DNA assessed as hypochromicity change at 10 uM after 5 mins by UV-vis spectrophotometry relative to control; assay type: nucleic-acid assay; conditions: Bos taurus
# In short: (§2)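 ctDNA at 0-44 µM is added to compound at 10 µM final in Tris-HCl buffer (pH 7.4). UV-vis absorption spectra are recorded after 5 min standing. The binding constant K_b is taken from a plot of absorption data against DNA concentration.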
# Calf thymus DNA [5] = assay: Binding affinity to calf thymus DNA assessed as bathochromic shift at 10 uM after 5 mins by UV-vis spectrophotometry; assay type: nucleic-acid assay; conditions: Bos taurus; in short: as §2
# A549 [6] = assay: Induction of DNA damage in human A549 cells assessed as tail DNA at 5 uM after 24 hrs by propidium iodide staining based comet assay (reference value: 0.02%); assay type: cell-based
# In short: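 Alkaline comet assay. About 10⁵ A549 cells per well incubated 12 h, then treated 24 h in serum-free medium against a DMSO control. Cells embedded in low-melting agarose, lysed 2 h, alkaline-unwound 0.5 h at 4 °C, electrophoresed at 300 mA for 25 min in the dark. Slides neutralized, PI-stained, 50 random cells scored for % tail DNA.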
# A549 [7] = assay: Induction of DNA damage in human A549 cells assessed as increase in gamma-H2AX expression at 1 to 2.5 uM after 48 hrs by Western blot analysis; assay type: cell-based
# In short: (§3)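 A549 cells grown to 80% confluency, treated with graded concentrations for 48 h, then lysed in Tris-HCl/NaCl/Triton X-100 buffer with protease inhibitors. 40 µg protein resolved on 12 or 15% SDS-PAGE and blotted to PVDF. Primary antibodies used at 1:1000 for 6-8 h, HRP anti-rabbit at 1:2000 for 2 h, ECL detection, β-actin as loading control.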
# A549 [8] = assay: Induction of apoptosis in human A549 cells assessed as early apoptotic cells at 5 uM after 36 hrs by Annexin V-FITC/propidium iodide staining based FACS analysis (reference value: 0.29%); assay type: functional
# In short: (§4)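 A549 cells seeded at 2 × 10⁵ per well, incubated overnight, then treated at 0, 5 or 10 µM. The legend gives 36 or 48 h; the methods section states 24 h. Annexin V-FITC/PI kit staining followed by flow cytometry. Early and late apoptotic cells expressed as cumulative percentage relative to control.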
# A549 [9] = assay: Induction of apoptosis in human A549 cells assessed as early apoptotic cells at 10 uM after 48 hrs by Annexin V-FITC/propidium iodide staining based FACS analysis (reference value: 0.94%); assay type: functional; in short: as §4
# A549 [10] = assay: Induction of apoptosis in human A549 cells assessed as late apoptotic cells at 5 uM after 48 hrs by Annexin V-FITC/propidium iodide staining based FACS analysis (reference value: 0.62%); assay type: functional; in short: as §4
# A549 [11] = assay: Induction of apoptosis in human A549 cells assessed as increase in expression of cleaved caspase 9 at 1 to 2.5 uM after 48 hrs by Western blot analysis; assay type: functional, cell-based; in short: as §3
# A549 [12] = assay: Cell cycle arrest in human A549 cells assessed as accumulation at G0/G1 phase at 1 uM after 36 hrs by propidium iodide staining based flow cytometry (reference value: 61.65%); assay type: functional
# A549 [13] = assay: Cell cycle arrest in human A549 cells assessed as accumulation at S phase at 1 uM after 36 hrs by propidium iodide staining based flow cytometry (reference value: 30.73%); assay type: functional
# A549 [14] = assay: Cell cycle arrest in human A549 cells assessed as accumulation at S phase at 5 uM after 36 hrs by propidium iodide staining based flow cytometry (reference value: 30.73%); assay type: functional
# A549 [15] = assay: Cell cycle arrest in human A549 cells assessed as accumulation at G2/M phase at 0.5 uM after 36 hrs by propidium iodide staining based flow cytometry (reference value: 7.62%); assay type: functional
# A549 [16] = assay: Cell cycle arrest in human A549 cells assessed as accumulation at G2/M phase after 36 hrs by propidium iodide staining based flow cytometry; assay type: functional
# Sequence of DNA topoisomerase 2-alpha (Homo sapiens) (P11388 whole entry): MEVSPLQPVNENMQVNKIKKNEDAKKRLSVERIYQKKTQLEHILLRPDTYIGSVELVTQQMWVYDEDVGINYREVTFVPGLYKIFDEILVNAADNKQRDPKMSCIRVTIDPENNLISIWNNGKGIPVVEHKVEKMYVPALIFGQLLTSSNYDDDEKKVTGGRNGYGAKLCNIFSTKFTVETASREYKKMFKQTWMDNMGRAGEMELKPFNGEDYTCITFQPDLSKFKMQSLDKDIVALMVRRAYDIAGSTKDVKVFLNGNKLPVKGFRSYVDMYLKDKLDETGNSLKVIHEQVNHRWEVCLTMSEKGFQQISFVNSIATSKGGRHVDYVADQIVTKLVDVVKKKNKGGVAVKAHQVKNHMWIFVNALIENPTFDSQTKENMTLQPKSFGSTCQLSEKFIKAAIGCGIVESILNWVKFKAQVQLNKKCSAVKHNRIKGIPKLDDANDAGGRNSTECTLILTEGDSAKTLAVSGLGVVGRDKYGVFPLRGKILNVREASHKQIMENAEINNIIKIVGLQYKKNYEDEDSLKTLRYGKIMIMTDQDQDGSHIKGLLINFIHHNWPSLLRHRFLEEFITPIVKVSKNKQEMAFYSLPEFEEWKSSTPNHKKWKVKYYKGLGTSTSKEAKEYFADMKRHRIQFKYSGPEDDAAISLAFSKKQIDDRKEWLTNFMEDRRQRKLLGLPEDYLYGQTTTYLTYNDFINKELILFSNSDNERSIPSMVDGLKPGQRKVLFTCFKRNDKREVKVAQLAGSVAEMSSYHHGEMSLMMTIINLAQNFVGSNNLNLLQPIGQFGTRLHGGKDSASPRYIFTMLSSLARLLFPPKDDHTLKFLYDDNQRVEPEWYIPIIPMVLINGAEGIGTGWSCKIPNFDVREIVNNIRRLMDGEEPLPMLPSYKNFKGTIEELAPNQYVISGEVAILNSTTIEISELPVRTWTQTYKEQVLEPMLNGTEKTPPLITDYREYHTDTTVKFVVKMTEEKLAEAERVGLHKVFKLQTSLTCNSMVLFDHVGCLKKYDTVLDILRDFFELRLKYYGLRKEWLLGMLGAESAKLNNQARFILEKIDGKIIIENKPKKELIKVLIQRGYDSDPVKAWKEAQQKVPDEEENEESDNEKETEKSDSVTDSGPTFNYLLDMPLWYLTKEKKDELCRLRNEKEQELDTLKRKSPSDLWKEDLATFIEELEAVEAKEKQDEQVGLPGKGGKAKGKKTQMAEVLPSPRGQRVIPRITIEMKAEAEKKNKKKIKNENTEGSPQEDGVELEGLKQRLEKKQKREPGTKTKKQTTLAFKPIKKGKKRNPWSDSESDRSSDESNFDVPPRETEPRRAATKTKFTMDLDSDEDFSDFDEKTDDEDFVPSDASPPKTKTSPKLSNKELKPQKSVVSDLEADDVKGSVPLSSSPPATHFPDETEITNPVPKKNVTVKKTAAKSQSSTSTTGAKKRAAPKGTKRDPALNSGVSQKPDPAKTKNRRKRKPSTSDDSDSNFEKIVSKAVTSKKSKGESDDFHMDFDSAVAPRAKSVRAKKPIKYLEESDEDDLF
smiles,measurement,setting,value
COc1ccc(CNc2c3ccc(Cl)cc3nc3ccc(OC)cc23)cc1,IC50,MCF7,6.95 µM
same,IC50,[1],6.32 µM
same,inhibition,[2],Active
same,Drug uptake,A549 [3],Active
same,Activity,Calf thymus DNA [4],60%
same,Activity,Calf thymus DNA [5],10 nm
same,Activity,A549 [6],52.3%
same,Activity,A549 [7],Active
same,Activity,A549 [8],2.14%
same,Activity,A549 [9],8.8%
same,Activity,A549 [10],21.23%
same,Activity,A549 [11],Active
same,Activity,A549 [12],60.83%
same,Activity,A549 [13],29.55%
same,Activity,A549 [14],21.45%
same,Activity,A549 [15],8.12%
same,Activity,A549 [16],Dose-dependent effect
